Assay results reported in ChEMBL document CHEMBL2062503, “Potent and Selective Inhibitors of CK2 Kinase Identified through Structure-Guided Hybridization” (ACS Med Chem Lett, 2012).
In brackets after ≈: the same amount, converted by molar mass. Activity calls are given as the source filed them. No cut-off for these calls is given here.

What was measured:
[1] = Aqueous solubility of the compound; format: physicochemical; settings: buffer
Procedure, shortened: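 Solubility was determined in aqueous medium at pH 7.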

[2] = Lipophilicity, log D of the compound; format: physicochemical; settings: octanol/water
[3] = Fraction unbound in human plasma; format: ADME, cell-free
[4] = target: T1, Casein kinase II subunit alpha (Homo sapiens, UniProt P68400); assay: Inhibition of full length N-terminus His-tagged human CK2alpha expressed in insect Sf21 cells using BODIPY-FL-RRRDDDSDDD-CONH2 as substrate after 20 mins
SW480 = assay: Antiproliferative activity against human SW480 cells by alamar blue assay; format: functional
Procedure, shortened: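 SW480 proliferation was measured with the Alamar Blue read-out, and GI50 is reported in μM.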

[5] = target: Glycogen synthase kinase-3 beta (Homo sapiens, UniProt P49841); assay: Inhibition of GSK3beta
[6] = target: Homeodomain-interacting protein kinase 2 (Homo sapiens, UniProt Q9H2X6); assay: Inhibition of HipK2
[7] = target: Cyclin-dependent kinase 2 (Homo sapiens, UniProt P24941); assay: Inhibition of CDK2
[8] = target: T1, Casein kinase II subunit alpha; assay: Inhibition of CK2alpha in human HCT116 cells assessed as decrease in AKT phosphorylation at S129 residue after 3 to 24 hrs
HCT-116 [9] = assay: Growth inhibition of human HCT116 cells after 72 hrs by alamar blue assay; format: functional; settings: HCT-116, 72 h
Procedure, shortened: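 HCT-116 proliferation was read out by Alamar Blue. GI50 is reported in μM as the mean of at least three experiments.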

MDR1 [10] = assay: Apparent permeability from apical to basolateral side in pig LLC-PK1 cells expressing MDR1; format: ADME, cell-based, Sus scrofa
[11] = AUC in rat at 10 mg/kg, po; format: ADME, organism-based; parameters: dose 10 mg/kg, route oral; settings: plasma
Procedure, shortened: (§1)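 Rats received one oral dose of 10 mg/kg, and pharmacokinetic parameters were derived from that single administration.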

Cytochrome P450 1A2 = target: T2, Cytochrome P450 1A2 (Homo sapiens, UniProt P05177); assay: Inhibition of CYP1A2; format: ADME
T2 sequence (P05177 whole entry): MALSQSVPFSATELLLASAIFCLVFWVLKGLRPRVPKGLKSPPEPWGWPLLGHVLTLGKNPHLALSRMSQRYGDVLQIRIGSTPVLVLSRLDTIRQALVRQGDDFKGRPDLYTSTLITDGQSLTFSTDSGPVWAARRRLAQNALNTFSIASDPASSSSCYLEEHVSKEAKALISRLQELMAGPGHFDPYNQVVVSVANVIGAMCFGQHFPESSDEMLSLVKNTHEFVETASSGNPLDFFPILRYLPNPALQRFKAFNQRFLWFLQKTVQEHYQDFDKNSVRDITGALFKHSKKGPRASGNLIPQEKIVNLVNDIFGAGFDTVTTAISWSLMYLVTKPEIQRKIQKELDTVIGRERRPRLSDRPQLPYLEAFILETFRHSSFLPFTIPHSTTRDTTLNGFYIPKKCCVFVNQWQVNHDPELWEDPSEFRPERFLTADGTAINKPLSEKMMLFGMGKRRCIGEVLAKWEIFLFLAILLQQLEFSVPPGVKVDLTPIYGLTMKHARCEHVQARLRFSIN

[12] = Intrinsic clearance in rat liver microsomes; format: ADME, Microsome; settings: read-out: CLH
[13] = target: Voltage-gated inwardly rectifying potassium channel KCNH2 (Homo sapiens, UniProt Q12809); assay: Inhibition of human Erg
HCT-116 [14] = assay: Induction of apoptosis in human HCT116 cells assessed as caspase activation; format: functional, cell-based
[15] = Oral bioavailability in rat at 10 mg/kg; format: ADME, organism-based; settings: in vivo; procedure, shortened: as §1
[16] = Clearance in rat at 10 mg/kg, po; format: ADME, organism-based; parameters: dose 10 mg/kg, route oral; settings: in vivo; procedure, shortened: as §1
MDR1 [17] = assay: Apparent permeability from apical to basolateral side in MDCK cells expressing MDR1; format: ADME, cell-based, Canis lupus familiaris; settings: dog

Chain of Homeodomain-interacting protein kinase 2 (Q9H2X6 whole entry): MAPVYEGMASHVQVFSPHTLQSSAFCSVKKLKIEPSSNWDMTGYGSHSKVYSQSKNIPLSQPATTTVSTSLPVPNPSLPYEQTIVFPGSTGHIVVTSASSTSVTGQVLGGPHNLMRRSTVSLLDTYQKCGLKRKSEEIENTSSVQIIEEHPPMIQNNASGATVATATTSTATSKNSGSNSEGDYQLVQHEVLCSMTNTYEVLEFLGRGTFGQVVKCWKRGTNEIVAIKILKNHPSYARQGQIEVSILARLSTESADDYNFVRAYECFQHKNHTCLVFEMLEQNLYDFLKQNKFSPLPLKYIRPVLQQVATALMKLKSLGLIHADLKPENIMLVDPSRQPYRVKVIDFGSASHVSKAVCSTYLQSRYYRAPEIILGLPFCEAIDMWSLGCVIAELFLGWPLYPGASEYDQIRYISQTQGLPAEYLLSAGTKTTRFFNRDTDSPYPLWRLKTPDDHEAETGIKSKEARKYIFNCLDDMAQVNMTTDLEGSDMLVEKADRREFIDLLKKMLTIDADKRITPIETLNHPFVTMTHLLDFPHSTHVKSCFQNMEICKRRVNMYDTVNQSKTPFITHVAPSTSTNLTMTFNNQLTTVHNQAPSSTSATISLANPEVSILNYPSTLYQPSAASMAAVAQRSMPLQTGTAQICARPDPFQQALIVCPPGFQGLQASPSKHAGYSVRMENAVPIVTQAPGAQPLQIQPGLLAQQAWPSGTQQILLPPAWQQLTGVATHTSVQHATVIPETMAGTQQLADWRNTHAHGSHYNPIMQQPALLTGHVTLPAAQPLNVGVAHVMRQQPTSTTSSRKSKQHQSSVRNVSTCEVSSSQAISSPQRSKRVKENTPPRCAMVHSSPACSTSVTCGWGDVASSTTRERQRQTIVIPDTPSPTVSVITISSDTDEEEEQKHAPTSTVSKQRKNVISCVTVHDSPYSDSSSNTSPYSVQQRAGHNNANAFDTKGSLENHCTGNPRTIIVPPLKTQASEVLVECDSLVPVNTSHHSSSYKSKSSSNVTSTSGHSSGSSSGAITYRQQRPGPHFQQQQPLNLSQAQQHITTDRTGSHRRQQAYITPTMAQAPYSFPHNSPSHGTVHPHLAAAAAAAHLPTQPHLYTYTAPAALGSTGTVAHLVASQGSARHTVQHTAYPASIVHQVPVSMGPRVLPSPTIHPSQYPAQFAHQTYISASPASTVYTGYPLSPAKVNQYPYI
Chain of Glycogen synthase kinase-3 beta (P49841 whole entry): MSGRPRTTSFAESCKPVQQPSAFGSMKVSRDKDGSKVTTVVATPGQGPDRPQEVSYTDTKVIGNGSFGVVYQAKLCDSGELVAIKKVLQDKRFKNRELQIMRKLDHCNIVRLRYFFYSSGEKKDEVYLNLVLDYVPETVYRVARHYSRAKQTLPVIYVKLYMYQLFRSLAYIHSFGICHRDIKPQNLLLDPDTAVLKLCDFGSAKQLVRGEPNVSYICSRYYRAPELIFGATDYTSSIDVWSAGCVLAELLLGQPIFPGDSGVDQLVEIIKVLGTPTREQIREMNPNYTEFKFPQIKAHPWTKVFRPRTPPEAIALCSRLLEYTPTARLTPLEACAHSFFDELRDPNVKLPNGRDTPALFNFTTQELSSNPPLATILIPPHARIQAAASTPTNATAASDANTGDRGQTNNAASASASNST
T1 sequence (P68400 whole entry): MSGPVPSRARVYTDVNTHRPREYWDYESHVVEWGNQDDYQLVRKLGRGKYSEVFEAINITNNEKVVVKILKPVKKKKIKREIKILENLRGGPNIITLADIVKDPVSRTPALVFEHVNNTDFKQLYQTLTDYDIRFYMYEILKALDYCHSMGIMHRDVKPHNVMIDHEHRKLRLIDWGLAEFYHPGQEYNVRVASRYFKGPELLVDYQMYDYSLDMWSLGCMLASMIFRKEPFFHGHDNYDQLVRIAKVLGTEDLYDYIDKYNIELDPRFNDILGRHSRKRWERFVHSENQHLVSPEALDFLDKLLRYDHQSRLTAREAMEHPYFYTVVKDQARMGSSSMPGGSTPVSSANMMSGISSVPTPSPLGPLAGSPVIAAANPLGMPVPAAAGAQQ
Chain of Voltage-gated inwardly rectifying potassium channel KCNH2 (Q12809 whole entry): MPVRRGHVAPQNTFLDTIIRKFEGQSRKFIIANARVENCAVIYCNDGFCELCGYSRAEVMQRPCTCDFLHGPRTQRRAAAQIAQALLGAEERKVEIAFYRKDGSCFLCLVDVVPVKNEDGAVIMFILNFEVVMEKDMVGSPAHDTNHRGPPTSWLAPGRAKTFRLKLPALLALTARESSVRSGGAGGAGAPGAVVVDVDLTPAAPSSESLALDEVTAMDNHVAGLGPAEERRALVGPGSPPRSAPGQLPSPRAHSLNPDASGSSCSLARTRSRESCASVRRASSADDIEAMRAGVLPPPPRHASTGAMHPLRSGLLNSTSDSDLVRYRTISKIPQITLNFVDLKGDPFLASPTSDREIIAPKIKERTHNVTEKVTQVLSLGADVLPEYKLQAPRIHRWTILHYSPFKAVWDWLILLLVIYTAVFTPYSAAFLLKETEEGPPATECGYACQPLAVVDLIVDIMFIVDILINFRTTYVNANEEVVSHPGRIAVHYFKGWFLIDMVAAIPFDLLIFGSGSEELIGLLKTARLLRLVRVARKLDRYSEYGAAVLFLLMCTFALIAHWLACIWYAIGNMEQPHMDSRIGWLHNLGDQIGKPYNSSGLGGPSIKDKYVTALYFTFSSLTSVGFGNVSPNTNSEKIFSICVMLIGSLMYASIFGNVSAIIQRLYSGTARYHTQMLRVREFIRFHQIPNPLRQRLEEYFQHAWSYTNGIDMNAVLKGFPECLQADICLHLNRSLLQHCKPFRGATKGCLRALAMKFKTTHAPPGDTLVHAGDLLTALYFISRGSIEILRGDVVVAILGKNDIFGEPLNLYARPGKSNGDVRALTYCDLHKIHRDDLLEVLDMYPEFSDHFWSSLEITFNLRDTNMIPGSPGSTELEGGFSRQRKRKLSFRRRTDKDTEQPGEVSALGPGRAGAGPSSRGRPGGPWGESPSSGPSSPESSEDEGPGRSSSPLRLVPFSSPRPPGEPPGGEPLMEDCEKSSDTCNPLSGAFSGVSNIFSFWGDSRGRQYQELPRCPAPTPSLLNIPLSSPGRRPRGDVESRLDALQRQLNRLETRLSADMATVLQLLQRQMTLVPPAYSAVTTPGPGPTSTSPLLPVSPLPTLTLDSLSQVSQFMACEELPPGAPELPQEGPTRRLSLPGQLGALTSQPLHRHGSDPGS

| solubility [1] | logD [2] | fraction unbound [3] | GI50 (SW480) | GI50 (HCT-116 [9]) | Compound | further results |
| --- | --- | --- | --- | --- | --- | --- |
| 15 µM (≈ 6.43 µg/mL) | 2.2 | 0.056 |  |  | CC(=O)Nc1ccc2ccn(-c3cc(NCCN4CCCC4)n4ncc(C#N)c4n3)c2c1 |  |
| 750 µM (≈ 312 µg/mL) | 1.6 | 0.1 | 25000 nM |  | CC(=O)Nc1ccc2ccn(-c3cc(NCCCN(C)C)n4ncc(C#N)c4n3)c2c1 | IC50 [4]: 30 nM; IC50 [5]: 2600 nM; IC50 [6]: 60 nM; IC50 [7]: > 30000 nM; IC50 [8]: 1200 nM |
|  |  |  |  | > 30000 nM | CC(=O)Nc1cc2c(ccn2-c2cc(NC3CC3)n3ncc(C#N)c3n2)cc1C |  |
| < 1 µM | 2.5 | 0.018 |  | 16400 nM | CS(=O)(=O)Cc1ccc2ccn(-c3cc(NC4CC4)n4ncc(C#N)c4n3)c2c1 |  |
|  |  |  |  | > 30000 nM | N#Cc1cnn2c(N)cc(-c3ccccc3)nc12 |  |
| > 1000 µM | 1.8 | 0.067 | 13000 nM |  | CC(=O)Nc1ccc2ccn(-c3cc(NCCCN4CCCC4)n4ncc(C#N)c4n3)c2c1 | Papp A→B (MDR1 [10]): ≤ 5 ×10⁻⁶ cm/s; AUC [11]: 0.065 µM·h |
|  |  |  | 2100 nM | 3000 nM | CC(=O)Nc1cnc2ccn(-c3cc(NC4CC4)n4ncc(C#N)c4n3)c2c1 | IC50 [4]: < 3 nM; IC50 (Cytochrome P450 1A2): > 20000 nM; IC50 [5]: 1000 nM; IC50 [6]: 20 nM; IC50 [7]: > 30000 nM |
| < 1 µM | 2.9 |  |  |  | CC(=O)N(C)c1ccc2ccn(-c3cc(NC4CC4)n4ncc(C#N)c4n3)c2c1 | IC50 [4]: 11 nM; CLint scaled [12]: 100 mL/min/kg; IC50 [5]: 1400 nM; IC50 [6]: < 3 nM; IC50 [7]: > 30000 nM; IC50 [8]: 34 nM |
|  |  |  |  | 14000 nM | COc1ccc(-c2cc(NC3CC3)n3ncc(C#N)c3n2)cc1 |  |
| < 1 µM | 3.1 | 0.019 |  | 10100 nM | N#Cc1cnn2c(NC3CC3)cc(-n3ccc4ccc(CO)cc43)nc12 |  |
|  |  |  | 560 nM | 460 nM | CC(=O)Nc1ccc2ccn(-c3cc(Nc4ccn(C)n4)n4ncc(C#N)c4n3)c2c1 |  |
|  |  |  | 5000 nM | 3700 nM | CC(=O)Nc1ccc2cnn(-c3cc(NC4CC4)n4ncc(C#N)c4n3)c2c1 | IC50 [4]: 26 nM; IC50 [13]: > 33000 nM; IC50 [5]: 700 nM; IC50 [6]: 50 nM; IC50 [7]: > 30000 nM |
| < 10 µM | 3.3 | < 0.01 | 1000 nM | 530 nM | CC(=O)Nc1ccc2ccn(-c3cc(NC4CC4)n4ncc(C#N)c4n3)c2c1 | Activity (HCT-116 [14]): Active; bioavailability [15]: 5%; CL/F [16]: 10 mL/min/kg; IC50 [13]: 8600 nM; IC50 (Cytochrome P450 1A2): 100 nM; Papp A→B (MDR1 [17]): 22 ×10⁻⁶ cm/s; IC50 [5]: 130 nM; IC50 [6]: 30 nM; IC50 [7]: 26000 nM |
|  |  |  | 3200 nM | 2300 nM | CC(=O)Nc1ccc2c(c1)c(-c1cc(NC3CC3)n3ncc(C#N)c3n1)cn2CCCO |  |
|  |  |  | 1100 nM | 700 nM | CC(=O)Nc1ccc2c(c1)c(-c1cc(NC3CC3)n3ncc(C#N)c3n1)cn2C |  |
|  |  |  | 730 nM | 530 nM | CC(=O)Nc1ccc2c(c1)N(c1cc(NC3CC3)n3ncc(C#N)c3n1)CC2 | IC50 [13]: > 33000 nM |
|  |  |  |  | 4500 nM | COc1ccc(-c2cc(Nc3ccn(C)n3)n3ncc(C#N)c3n2)cc1 |  |
| 1 µM (≈ 0.387 µg/mL) | 2.2 | 0.124 | 2500 nM | 2200 nM | CC(=O)Nc1ccc2ccn(-c3cc(NC4COC4)n4ncc(C#N)c4n3)c2c1 |  |
|  |  |  | 15000 nM | 16000 nM | COc1ccncc1-c1cc(NC2CC2)n2ncc(C#N)c2n1 |  |
|  |  |  |  |  | CC(=O)Nc1ccc2c(c1)c(-c1cc(NC3CC3)n3ncc(C#N)c3n1)cn2CCC(=O)O | IC50 [5]: 6000 nM; IC50 [6]: 570 nM; IC50 [7]: > 30000 nM |
|  |  |  | 6600 nM |  | COC(=O)CCn1cc(-c2cc(NC3CC3)n3ncc(C#N)c3n2)c2cc(NC(C)=O)ccc21 |  |
|  |  |  | 700 nM | 700 nM | CC(=O)Nc1ccc2[nH]cc(-c3cc(NC4CC4)n4ncc(C#N)c4n3)c2c1 | IC50 [4]: 5 nM; IC50 [5]: 250 nM; IC50 [6]: < 3 nM; IC50 [7]: 14000 nM; IC50 [8]: 77 nM |
|  |  |  |  | > 30000 nM | N#Cc1cnn2c(N)cc(-c3cccs3)nc12 |  |
| 8 µM (≈ 3.23 µg/mL) | 2.6 | 0.041 |  | 2800 nM | CC(=O)Nc1ccc2ccn(-c3cc(NCCCCO)n4ncc(C#N)c4n3)c2c1 |  |
|  |  |  | 4500 nM | 2700 nM | CC(=O)Nc1ccc2c(c1)c(-c1cc(NC3CC3)n3ncc(C#N)c3n1)cn2CCO |  |
| 2 µM (≈ 0.889 µg/mL) |  | 0.11 | > 30000 nM |  | CC(=O)Nc1ccc2ccn(-c3cc(NCCN4CCOCC4)n4ncc(C#N)c4n3)c2c1 | Papp A→B (MDR1 [10]): ≤ 5 ×10⁻⁶ cm/s |
